# Tests used:
# [1] = tested on: Bacillus subtilis; assay: Antibacterial activity against Bacillus subtilis ATCC 6633 after 24 hrs by broth microdilution method; format: functional; conditions: ATCC 6633, 24 h
# Summary of the method: (§1)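 Bacteria grown and tested in Mueller-Hinton broth. Seven 2-fold dilutions spanning 32 to 0.5 µg mL-1, each well inoculated with bacterial suspension at 10^7 CFU mL-1, incubated 37 °C for 24 h. Turbidity read at 600 nm. MIC is the lowest concentration giving 80% growth reduction versus the compound-free growth control. DMSO (5% v/v) in TBS as negative control, triplicates.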
# [2] = tested on: Escherichia coli; assay: Antibacterial activity against Escherichia coli ATCC 25922 after 24 hrs by broth microdilution method; format: functional; conditions: ATCC 25922, 24 h; summary of the method: as §1
# [3] = tested on: Enterococcus faecalis; assay: Antibacterial activity against Enterococcus faecalis ATCC 29212 after 24 hrs by broth microdilution method; format: functional; conditions: ATCC 29212, 24 h; summary of the method: as §1
# [4] = tested on: Candida albicans; assay: Antibacterial activity against Candida albicans ATCC 10231 after 48 hrs by broth microdilution method; format: functional
# Summary of the method: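 Yeast grown and tested in Mueller-Hinton broth, microdilution with seven 2-fold dilutions from 32 to 0.5 µg mL-1. Inoculum at 10^7 CFU mL-1, 37 °C for 48 h. Growth measured as turbidity at 600 nm. MIC is the lowest concentration cutting growth by 80% relative to the compound-free control. DMSO (5% v/v) in TBS as negative control, run in triplicate.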
# [5] = tested on: Pseudomonas aeruginosa; assay: Antibacterial activity against Pseudomonas aeruginosa ATCC 27853 after 24 hrs by broth microdilution method; format: functional; conditions: ATCC 27853, 24 h; summary of the method: as §1
# [6] = tested on: Listeria monocytogenes; assay: Antibacterial activity against Listeria monocytogenes ATCC 7644 after 24 hrs by broth microdilution method; format: functional; conditions: ATCC 7644, 24 h; summary of the method: as §1
# [7] = tested on: Staphylococcus epidermidis; assay: Antibacterial activity against Staphylococcus epidermidis ATCC 12228 after 24 hrs by broth microdilution method; format: functional; conditions: ATCC 12228, 24 h; summary of the method: as §1
# [8] = tested on: Salmonella enteritidis; assay: Antibacterial activity against Salmonella enteritidis ATCC 13076 after 24 hrs by broth microdilution method; format: functional, Salmonella enterica subsp. enterica serovar Enteritidis; conditions: Salmonella enterica, ATCC 13076, 24 h; summary of the method: as §1
# [9] = tested on: Bacillus cereus; assay: Antibacterial activity against Bacillus cereus ATCC 11778 after 24 hrs by broth microdilution method; format: functional; conditions: ATCC 11778, 24 h; summary of the method: as §1
# [10] = tested on: Staphylococcus aureus; assay: Antibacterial activity against Staphylococcus aureus ATCC 25923 after 24 hrs by broth microdilution method; format: functional; conditions: ATCC 25923, 24 h; summary of the method: as §1
Compound,MIC [1] [µg/mL],MIC [2] [µg/mL],MIC [3] [µg/mL],"MIC ([4]; ATCC 10231, 48 h) [µg/mL]",MIC [5] [µg/mL],MIC [6] [µg/mL],MIC [7] [µg/mL],MIC [8] [µg/mL],MIC [9] [µg/mL],MIC [10] [µg/mL],MIC [4] [µg/mL]
COc1cc([C@@H]2CC(=O)c3c(cc(O)c(C/C=C(\C)CCC=C(C)C)c3O)O2)ccc1O,8,> 32,8,> 32,> 32,4,4,> 32,4,8,–
COc1cc([C@H]2Oc3cc(O)c(C/C=C(\C)CCC=C(C)C)c(O)c3C(=O)[C@@H]2O)ccc1O,4,> 32,4,> 32,> 32,2,2,> 32,2,2,–
COc1cc([C@@H]2CC(=O)c3c(cc(O)c(C/C=C(\C)CCC=C(C)C)c3O)O2)cc(O)c1O,4,> 32,4,> 32,> 32,4,4,> 32,4,2,–
COc1cc([C@@H]2CC(=O)c3c(cc(O)c(C/C=C(\C)CCC=C(C)C)c3O)O2)cc(OC)c1O,4,> 32,4,> 32,> 32,4,4,> 32,4,4,–
CC(C)=CCC/C(C)=C/Cc1c(O)cc2c(c1O)C(=O)C[C@@H](c1ccc(O)cc1)O2 [BONANNIONE A],4,> 32,4,> 32,> 32,4,4,> 32,4,8,–
O=C(O)c1cn(C2CC2)c2cc(N3CCNCC3)c(F)cc2c1=O [CIPROFLOXACIN],2,–,1,–,–,1,1,0.015,1,0.5,–
CC(C)=CCC/C(C)=C/Cc1c(O)cc2c(c1O)C(=O)C[C@@H](c1ccc(O)c(O)c1)O2 [NYMPHAEOL A],4,> 32,4,> 32,> 32,4,4,> 32,4,4,–
COc1cc([C@@H]2CC(=O)c3c(cc(O)c(C/C=C(\C)C/C=C/C(C)(C)O)c3O)O2)ccc1O [TOMENTODIPLACONE B],> 32,> 32,> 32,> 32,> 32,> 32,> 32,> 32,> 32,> 32,–
C=C(C)C(O)CC/C(C)=C/Cc1c(O)cc2c(c1O)C(=O)C[C@@H](c1ccc(O)c(OC)c1)O2 (stereo partly specified) [TOMENTODIPLACONE],–,> 32,–,> 32,> 32,32,32,> 32,16,16,–
NYSTATIN,–,–,–,–,–,–,–,–,–,–,4
